Among the data in ChEMBL document CHEMBL1139340, “Synthesis, radiosynthesis, and biological evaluation of carbon-11 and fluorine-18 labeled reboxetine analogues: potential positron emission tomography radioligands for in vivo imaging of the norepinephrine transporter” (J Med Chem, 2009) are logD, Ratio Ki and Ki values, retold here.

For orientation: logD means lipophilicity at a set pH, counting ionised and neutral species. Lower therefore signals lower lipophilicity. Broadly, the Ki is the equilibrium dissociation constant of an inhibitor or competing ligand from its target.

Structures are written as SMILES. A value given as a limit tells only on which side of the number the result lay.

Data set [1] is described as follows: Lipophilicity, log P at pH 7.4. In kind it is physicochemical. The conditions noted are these: buffer. Summed up:
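Radiotracer (~5–10 μCi) in 2 mL 1-octanol plus 2 mL 0.02 M sodium phosphate buffer, pH 7.4. Vortexed 10 min at room temperature, centrifuged 5 min. 0.5 mL of each layer gamma-counted and decay corrected. log P = log(octanol counts/buffer counts), done three times and averaged.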

For data set [2], the species on record is Homo sapiens. Briefly: Selectivity for human NET over human DAT. An outline of the steps:
(§1)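 Competition binding in stably transfected cells expressing human transporters: NET vs [3H]nisoxetine and SERT vs [3H]citalopram in HEK-293 cells; DAT vs [125I]RTI-55 in canine kidney cells. Ki as geometric mean of at least three experiments in triplicate; selectivity as ratio of SERT or DAT Ki to NET Ki.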

For data set [3], the target named is Sodium-dependent noradrenaline transporter (Homo sapiens, UniProt P23975). As to the kind of experiment: Displacement of [3H]nisoxetine from human NET receptor expressed in HEK293 cells. In kind it is cell-based.
For data set [4], the target named is Sodium-dependent dopamine transporter (Homo sapiens, UniProt Q01959). As to the kind of experiment: Displacement of [125I]RTI-55 from human DAT receptor expressed in canine kidney cells. Type of data set: cell-based. An outline of the steps:
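Competition binding against [¹²⁵I]RTI-55 in canine kidney cells stably transfected with human DAT. Ki in nM, geometric mean ± SD of at least three separate experiments, each run in triplicate.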
In general terms: Displacement assays read how much labelled ligand stays bound in the presence of the test substance.

Data set [5] deals with Sodium-dependent serotonin transporter (Homo sapiens, UniProt P31645). As to the kind of experiment: Displacement of [3H]citalopram from human SERT receptor expressed in HEK293 cells. In kind it is cell-based. An outline of the steps:
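Competition binding against [³H]citalopram in HEK-293 cells stably transfected with human SERT. Ki in nM, geometric mean ± SD of at least three separate experiments, each run in triplicate.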

Data set [6] is filed under the species Homo sapiens. As to the kind of experiment: Selectivity for human NET over human SERT. Summed up: as §1

Sodium-dependent noradrenaline transporter, sequence (P23975 whole entry): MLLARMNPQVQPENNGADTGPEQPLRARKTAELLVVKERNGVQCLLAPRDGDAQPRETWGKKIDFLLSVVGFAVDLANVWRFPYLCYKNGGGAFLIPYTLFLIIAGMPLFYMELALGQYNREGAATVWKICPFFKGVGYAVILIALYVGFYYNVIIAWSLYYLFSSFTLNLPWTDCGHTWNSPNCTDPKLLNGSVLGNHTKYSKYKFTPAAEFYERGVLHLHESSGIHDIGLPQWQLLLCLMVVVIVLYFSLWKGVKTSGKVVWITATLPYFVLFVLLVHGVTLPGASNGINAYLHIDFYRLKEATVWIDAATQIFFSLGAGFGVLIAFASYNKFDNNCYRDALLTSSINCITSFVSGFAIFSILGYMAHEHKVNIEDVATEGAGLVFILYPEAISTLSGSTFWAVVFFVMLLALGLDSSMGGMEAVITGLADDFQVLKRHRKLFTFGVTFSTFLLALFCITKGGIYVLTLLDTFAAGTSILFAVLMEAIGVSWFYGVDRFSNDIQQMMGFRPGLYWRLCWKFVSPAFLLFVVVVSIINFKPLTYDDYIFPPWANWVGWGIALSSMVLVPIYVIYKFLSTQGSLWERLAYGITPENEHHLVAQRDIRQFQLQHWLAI
Sodium-dependent serotonin transporter, sequence (P31645 whole entry): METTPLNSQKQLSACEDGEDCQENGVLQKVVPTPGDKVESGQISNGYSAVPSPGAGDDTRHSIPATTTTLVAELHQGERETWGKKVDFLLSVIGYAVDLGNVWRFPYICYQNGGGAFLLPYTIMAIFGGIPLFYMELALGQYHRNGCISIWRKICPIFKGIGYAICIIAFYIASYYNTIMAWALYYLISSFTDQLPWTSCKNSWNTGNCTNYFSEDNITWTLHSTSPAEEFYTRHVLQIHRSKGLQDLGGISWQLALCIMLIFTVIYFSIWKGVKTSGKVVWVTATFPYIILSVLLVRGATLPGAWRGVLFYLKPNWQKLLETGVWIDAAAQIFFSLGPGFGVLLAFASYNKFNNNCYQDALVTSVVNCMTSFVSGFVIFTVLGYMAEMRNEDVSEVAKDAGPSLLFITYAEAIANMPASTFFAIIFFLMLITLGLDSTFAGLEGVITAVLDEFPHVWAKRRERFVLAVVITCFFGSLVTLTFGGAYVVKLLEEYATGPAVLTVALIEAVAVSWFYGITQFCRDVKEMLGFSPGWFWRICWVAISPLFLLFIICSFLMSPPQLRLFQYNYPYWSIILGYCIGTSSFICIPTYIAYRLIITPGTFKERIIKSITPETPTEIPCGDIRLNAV
Sodium-dependent dopamine transporter, sequence (Q01959 whole entry): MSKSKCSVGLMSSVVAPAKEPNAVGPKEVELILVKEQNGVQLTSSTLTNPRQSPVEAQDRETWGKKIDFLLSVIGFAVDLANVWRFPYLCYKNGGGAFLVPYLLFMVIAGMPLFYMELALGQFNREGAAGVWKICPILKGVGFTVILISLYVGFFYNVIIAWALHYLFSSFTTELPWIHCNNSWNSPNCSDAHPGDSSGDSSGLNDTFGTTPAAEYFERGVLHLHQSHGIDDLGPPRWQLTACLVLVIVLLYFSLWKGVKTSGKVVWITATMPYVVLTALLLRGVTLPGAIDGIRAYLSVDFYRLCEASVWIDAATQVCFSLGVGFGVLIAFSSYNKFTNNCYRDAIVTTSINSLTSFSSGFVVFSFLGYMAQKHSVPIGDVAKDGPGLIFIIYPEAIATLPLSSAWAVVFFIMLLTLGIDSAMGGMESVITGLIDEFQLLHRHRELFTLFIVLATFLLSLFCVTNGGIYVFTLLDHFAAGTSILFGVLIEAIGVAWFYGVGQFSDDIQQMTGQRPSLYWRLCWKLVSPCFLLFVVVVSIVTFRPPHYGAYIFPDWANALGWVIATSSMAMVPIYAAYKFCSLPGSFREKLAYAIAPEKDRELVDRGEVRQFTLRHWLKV

In data set [1], `Cc1ccccc1S[C@@H](c1ccccc1)[C@@H]1CNCCO1` showed a logD of 2.47. Moreover, the Ratio Ki in the data set filed under Homo sapiens [2] was 917; in the data set listed under Homo sapiens [6], 49. For the same compound, the Ki in data set [3] is 0.3 nM; in data set [4], 275 nM; in data set [5], 14.8 nM.
`Cc1ccccc1O[C@@H](c1ccccc1)[C@@H]1CNCCO1` displayed a logD in data set [1] of 2.04. Besides, the Ratio Ki came to 321 in the data set filed under Homo sapiens [2] and 92 in the data set filed under Homo sapiens [6]. The results for the Ki in data set [3], in data set [4] and in data set [5] were 1.02 nM, 327 nM and 93 nM, respectively.
For `FCCCc1ccccc1O[C@@H](c1ccccc1)[C@@H]1CNCCO1`, the logD in data set [1] is 2.29. Also, the values for the Ratio Ki in the data set filed under Homo sapiens [2] and in the data set filed under Homo sapiens [6] were above 2000 and 126, respectively. For the same compound, the Ki is 3.68 nM in data set [3], above 6000 nM in data set [4] and 463 nM in data set [5].
